Here are results for ten compounds from ChEMBL document CHEMBL1134649, “Syntheses and structure--activity relationships of novel apio and thioapio dideoxydidehydronucleosides as anti-HCMV agents” (J Med Chem, 2001).

SMILES strings stand for the structures. Values after ≈ are worked out from the molar mass of the structure shown. Bounds are passed on as bounds.

For experiment [1], the system named is Human betaherpesvirus 5. Kind of experiment: Antiviral activity was determined against Human cytomegalovirus (HCMV) strain AD-169 using CPE inhibition assay. The experiment is classed as functional, organism-based. In short, it runs like this: (§1)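 HEL cells in stationary phase were infected at 2–4 CCID50 per well and the virus was adsorbed 2 h at 37 °C. Unadsorbed virus was removed and compound in MEM/2% FBS was added, in duplicate per concentration, for 6 days. CPE was read either microscopically (70% ethanol fixation, Giemsa stain) or by fluorescein diacetate fluorescence (485/538 nm). EC50 was taken from semilog plots of %CPE against concentration.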

The subject of experiment [2] is Human betaherpesvirus 5. Kind of experiment: Antiviral activity was determined against Human cytomegalovirus (HCMV) strain Davis using CPE inhibition assay. The experiment is classed as functional, organism-based. The procedure, abridged: as §1
A further experiment relates to HEL 299. Kind of experiment: Cytotoxic concentration of compound was tested against HEL299(human embryonic lung fibroblast) cells using cytotoxic assay. In kind it is functional. In short, it runs like this: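 Run as a mock-infected control alongside the antiviral assay in HEL cells, with the same 6-day incubation in MEM/2% FBS. Viability was read by propidium iodide fluorescence in place of fluorescein diacetate. CC50 is the concentration giving 50% loss of viability.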

Turning to `Cc1cn(C2C=C(CO)CS2)c(=O)[nH]c1=O` (stereo not given), the EC50 in the experiment on Human betaherpesvirus 5 [1] and in the experiment on Human betaherpesvirus 5 [2] was > 100 µg/mL in each case. Further, in the experiment with HEL 299, the CC50 (commonly the concentration giving 50% cytotoxicity) was > 100 µg/mL.

On to `O=c1[nH]c(=O)n(C2C=C(CO)CO2)cc1I` (stereo not given), for which the EC50 – broadly, the concentration that produces a half-maximal response – stood at 44.1 µg/mL (≈ 131 µM) in the experiment on Human betaherpesvirus 5 [1] and 27.2 µg/mL (≈ 80.9 µM) with Human betaherpesvirus 5 [2]. In addition, the CC50 in the experiment with HEL 299 is > 100 µg/mL.

`O=c1[nH]c(=O)n(C2C=C(CO)CO2)cc1Br` (stereo not given): the EC50 in the experiment with Human betaherpesvirus 5 [1] worked out at 33.7 µg/mL (≈ 117 µM); with Human betaherpesvirus 5 [2], 25.4 µg/mL (≈ 87.9 µM). Moreover, the CC50 in the experiment with HEL 299 was > 100 µg/mL.

As for `O=c1ccn(C2C=C(CO)CS2)c(=O)[nH]1` (stereo not given), the EC50 with Human betaherpesvirus 5 [1] and in the experiment on Human betaherpesvirus 5 [2] was > 100 µg/mL each time. In addition, the CC50 with HEL 299 was > 100 µg/mL.

For `Cc1cn(C2C=C(CO)CO2)c(=O)[nH]c1=O` (stereo not given), the 50% effective concentration (EC50) in the experiment with Human betaherpesvirus 5 [1] was 33.3 µg/mL (≈ 149 µM); in the experiment with Human betaherpesvirus 5 [2] it was 16.6 µg/mL (≈ 74 µM). Besides, in the experiment with HEL 299, the CC50 was > 100 µg/mL.

As for `O=c1ccn(C2C=C(CO)CO2)c(=O)[nH]1` (stereo not given), the EC50 was 11.7 µg/mL (≈ 55.7 µM) in the experiment on Human betaherpesvirus 5 [1] and > 33.3 µg/mL in the experiment with Human betaherpesvirus 5 [2]. The CC50 in the experiment on HEL 299 turned out to be 33.3 µg/mL (≈ 158 µM).

Regarding `O=c1[nH]c(=O)n(C2C=C(CO)CO2)cc1Cl` (stereo not given), the EC50 in the experiment on Human betaherpesvirus 5 [1] turned out to be 41.7 µg/mL (≈ 170 µM); in the experiment on Human betaherpesvirus 5 [2], 25.1 µg/mL (≈ 103 µM). In the experiment on HEL 299, this compound showed a CC50 of 63.3 µg/mL (≈ 259 µM).

`O=c1[nH]c(=O)n(C2C=C(CO)CO2)cc1F` (stereo not given): the EC50 in the experiment with Human betaherpesvirus 5 [1] was found to be 6.9 µg/mL (≈ 30.2 µM); with Human betaherpesvirus 5 [2], 2.81 µg/mL (≈ 12.3 µM). Moreover, in the experiment with HEL 299, the CC50 is > 100 µg/mL.

Consider `O=C(O)P(=O)(O)O` [FOSCARNET], for which the results for the concentration giving a half-maximal response (EC50) with Human betaherpesvirus 5 [1] and in the experiment on Human betaherpesvirus 5 [2] were 64.9 µg/mL (≈ 515 µM) and 38.7 µg/mL (≈ 307 µM), respectively. In the experiment with HEL 299, the CC50 was > 300 µg/mL.

Turning to `Nc1nc2c(ncn2COC(CO)CO)c(=O)[nH]1` [GANCICLOVIR], the EC50 with Human betaherpesvirus 5 [1] was 1.09 µg/mL (≈ 4.27 µM); in the experiment with Human betaherpesvirus 5 [2] it was 0.61 µg/mL (≈ 2.39 µM). Besides, the CC50 with HEL 299 was > 10 µg/mL.
